From PMC7383777 (Pediatric Diabetes, 2020)
Read-outs that look alike come from different tables or passages of the source.

Type: in vivo, human
Settings: for Glucose intervention needed, subjects: between 2 and 6 hours postdose
Procedure, shortened: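 Randomized crossover: single s.c. pen dose of test or comparator insulin (100 U/mL) at two visits 3–22 days apart. Subjects were hospitalised 12 h and fasted to 6 h. AEs were treatment-emergent if onset was ≤7 days postdose. Hypoglycaemia followed ADA/ISPAD definitions, confirmed by meter PG <56 mg/dL and counted up to the next insulin or 16 h. Glucose was given below 56 mg/dL or at investigator discretion.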

[1] = across the three age groups, 0.2 U/kg s.c. single dose

insulin aspart [IAsp]
Safety and tolerability [1]: safe and well tolerated
Serious AEs [1]: No serious AEs were observed
Severe hypoglycemic episodes [1]: No severe hypoglycemic episodes were reported
Confirmed hypoglycemic episodes (PG below 56 mg/dL), number (adults, N = 15, 0.2 U/kg s.c. single dose): three
Glucose intervention needed, subjects (adults): three
Glucose intervention needed, subjects (all age groups): seven
Glucose intervention needed, subjects (children): three
